7 molecules from ChEMBL document CHEMBL3425486, “Lathyrol diterpenes as modulators of P-glycoprotein dependent multidrug resistance: structure-activity relationship studies on Euphorbia factor L3 derivatives” (J Med Chem, 2015) can be followed below.

Data set [1] addresses T1, ATP-dependent translocase ABCB1 (Homo sapiens, UniProt P08183). As to the kind of experiment: Inhibition of P-gp in human MCF7/ADR cells assessed as reversal of multidrug resistance by measuring relative enhancement intensity for adriamycin-induced cytotoxicity at 10 uM after 48 hrs by SRB colorimetric assay. In kind it is cell-based. Further details: scale not given: the % may be the effect or the level left. The settings on record: nci/adr-res. (The SRB assay estimates cell density from bound dye.)

For the next data set, the system named is NCI/ADR-RES. Put plainly: Inhibition of P-gp in human MCF7/ADR cells assessed as reversal of multidrug resistance at 10 uM by measuring ratio of EC50(adriamycin)/EC50(adriamycin + compound) after 48 hrs by SRB colorimetric assay. Type of data set: cell-based.
For data set [2], the target named is T1, ATP-dependent translocase ABCB1. Put plainly: Inhibition of P-gp in human MCF7/ADR cells assessed as forward scatter count of cells at 20 uM pre-treated for 1 hr at 37 degC followed by incubation with Rh123 for 1 hr by flow cytometry (reference value: 142.5 No unit). In kind it is cell-based. The settings on record: nci/adr-res.
Data set [3] has the same target. Put plainly: Inhibition of P-gp in human MCF7/ADR cells assessed as side scatter count of cells at 20 uM pre-treated for 1 hr at 37 degC followed by incubation with Rh123 for 1 hr by flow cytometry (reference value: 100.6 No unit). In kind it is cell-based. The settings on record: nci/adr-res. In general terms: Flow cytometry measures light scatter and fluorescence of single cells or particles in a stream.

Data set [4] shares this target. Put plainly: Inhibition of P-gp in human MCF7/ADR cells assessed as mean fluorescence intensity of cells at 20 uM pre-treated for 1 hr at 37 degC followed by incubation with Rh123 for 1 hr by flow cytometry (reference value: 108.1 +/- 43.9 No unit). Type of data set: cell-based. The settings on record: nci/adr-res.
For data set [5] the target is unchanged. As to the kind of experiment: Inhibition of P-gp in human MCF7/ADR cells assessed as peak fluorescence intensity of cells at 20 uM pre-treated for 1 hr at 37 degC followed by incubation with Rh123 for 1 hr by flow cytometry (reference value: 87.3 No unit). Type of data set: cell-based. The settings on record: nci/adr-res.
Another data set has as its system MCF7. Put plainly: Cytotoxicity against human MCF7 cells assessed as reduction in cell viability after 48 hrs by SRB colorimetric assay. Type of data set: functional, cell-based. The note with it: MCF7, 48 h. The gist of the method: (§1)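 MCF-7 from ATCC and its stepwise ADR-selected resistant subline, grown in RPMI-1640 with 10% FBS and penicillin/streptomycin at 37 °C, 5% CO2. 1 × 10^4 cells/well exposed to graded compound concentrations for 48 h. Cells fixed with 10% TCA, stained with 0.4% SRB in 1% acetic acid, dye extracted with 10 mM Tris base, OD read at 490 nm. Taxol positive control.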

Data set [6] is described as follows: Cytotoxicity against human MCF7/ADR cells assessed as reduction in cell viability after 48 hrs by SRB colorimetric assay. In kind it is functional, cell-based. The settings on record: NCI/ADR-RES. The procedure, abridged: as §1
Data set [7] in a line: Inhibition of P-gp in human MCF7/ADR cells assessed as reversal of multidrug resistance at 10 uM by measuring EC50 for adriamycin-induced cytotoxicity after 48 hrs by SRB colorimetric assay. The note with it: nci/adr-res.

As a reminder, the pIC50 is the IC50 on a negative log10 scale, so that one unit is a factor of ten. In general, EC50 refers to the concentration that produces a half-maximal response.

pIC50: −log10 of the molar value.

T1 sequence (P08183 whole entry): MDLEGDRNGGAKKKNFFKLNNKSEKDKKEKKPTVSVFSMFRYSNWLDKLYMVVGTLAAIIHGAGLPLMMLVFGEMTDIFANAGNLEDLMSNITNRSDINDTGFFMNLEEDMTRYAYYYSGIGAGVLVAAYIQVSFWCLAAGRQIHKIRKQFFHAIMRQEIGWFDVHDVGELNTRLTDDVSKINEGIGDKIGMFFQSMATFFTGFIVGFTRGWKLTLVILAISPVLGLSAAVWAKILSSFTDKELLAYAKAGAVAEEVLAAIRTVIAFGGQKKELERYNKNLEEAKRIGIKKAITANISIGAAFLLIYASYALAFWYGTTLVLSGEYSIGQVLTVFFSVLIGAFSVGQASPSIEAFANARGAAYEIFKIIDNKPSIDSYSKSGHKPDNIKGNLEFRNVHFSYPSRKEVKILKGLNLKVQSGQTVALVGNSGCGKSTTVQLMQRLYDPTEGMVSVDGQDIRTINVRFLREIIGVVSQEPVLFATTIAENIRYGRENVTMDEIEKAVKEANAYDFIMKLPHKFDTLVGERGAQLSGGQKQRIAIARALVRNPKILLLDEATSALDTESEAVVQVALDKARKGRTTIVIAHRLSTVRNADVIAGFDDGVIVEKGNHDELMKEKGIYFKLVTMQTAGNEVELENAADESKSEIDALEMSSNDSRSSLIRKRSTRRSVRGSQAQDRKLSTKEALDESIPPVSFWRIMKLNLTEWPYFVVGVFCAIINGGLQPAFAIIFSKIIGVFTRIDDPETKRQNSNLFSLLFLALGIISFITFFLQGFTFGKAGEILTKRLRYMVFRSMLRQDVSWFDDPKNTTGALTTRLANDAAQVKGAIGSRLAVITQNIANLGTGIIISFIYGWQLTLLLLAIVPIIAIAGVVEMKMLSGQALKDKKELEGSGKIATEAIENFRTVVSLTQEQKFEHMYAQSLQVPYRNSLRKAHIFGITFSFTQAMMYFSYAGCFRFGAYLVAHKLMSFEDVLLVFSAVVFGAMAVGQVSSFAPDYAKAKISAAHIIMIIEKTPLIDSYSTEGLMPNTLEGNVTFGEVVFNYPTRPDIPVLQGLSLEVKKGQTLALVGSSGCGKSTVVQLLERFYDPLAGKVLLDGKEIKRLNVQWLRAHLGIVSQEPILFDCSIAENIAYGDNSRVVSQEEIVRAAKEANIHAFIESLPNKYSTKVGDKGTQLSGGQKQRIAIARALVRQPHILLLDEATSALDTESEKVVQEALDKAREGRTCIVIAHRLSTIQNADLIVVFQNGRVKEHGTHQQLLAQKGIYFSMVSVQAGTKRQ

For the molecule `COc1ccc(CCN(C)CCCC(C#N)(c2ccc(OC)c(OC)c2)C(C)C)cc1OC` (stereo unspecified), the Activity in data set [1] worked out at 8.4%; in data set [2], 137.4; in data set [3] it was 92.2; in data set [5], 157.1. In addition, the Ratio EC50 in the data set on NCI/ADR-RES turned out to be 7.1. The Flu intensity in data set [4] is recorded as 170.

`C=C1CC[C@H]2[C@@H]([C@@H]3O[C@]4(C[C@H](C)[C@H](OC(=O)c5ccccc5)[C@@H]4[C@H]1OC(=O)c1ccccc1)C(=O)[C@H]3C)C2(C)C`: the pIC50 in the data set with MCF7 is 4.46; in data set [6], less than 4.00. In addition, in [1], the Activity was found to be 4.3%. Besides, in the data set with NCI/ADR-RES, the Ratio EC50 turned out to be 1.7. Further, the EC50 in data set [7] came out at 20.49 µM.

Regarding `C=C1CC[C@H]2[C@@H](/C=C(\C)C(=O)[C@@]3(O)C[C@H](C)[C@H](OC(=O)CC)[C@@H]3[C@H]1OC(=O)c1ccccc1)C2(C)C`, the figures for the pIC50 (in the data set on MCF7; in [6]) were 5.07 and 4.20, respectively. The Activity in data set [1] is reported as 12.1%. In addition, the Ratio EC50 with NCI/ADR-RES was determined as 8.2. Also, the EC50 in [7] amounted to 4.22 µM.

As to `C=C1CC[C@H]2[C@@H](/C=C(\C)C(=O)[C@@]3(O)C[C@H](C)[C@H](OC(=O)CCC)[C@@H]3[C@H]1OC(=O)CCC)C2(C)C`, the pIC50 is 4.73 with MCF7 and 4.29 in data set [6]. Besides, in data set [1], the Activity is recorded as 4%. Also, in the data set on NCI/ADR-RES, the Ratio EC50 was determined as 2.4. The EC50 in data set [7] stood at 14.49 µM.

As for `C=C1CC[C@H]2[C@@H](/C=C(\C)C(=O)[C@@]3(O)C[C@H](C)[C@H](OC(=O)CCCCC)[C@@H]3[C@H]1OC(=O)CCCCC)C2(C)C`, the negative logarithm of the IC50 (pIC50) is 4.33 in the data set on MCF7 and less than 4.00 in data set [6]. Also, the Activity in data set [1] is reported as 5.8%. Also, the Ratio EC50 in the data set with NCI/ADR-RES was determined as 1.9. In addition, the EC50 in [7] came to 18.51 µM.

For `C=C1CC[C@H]2[C@@H](/C=C(\C)C(=O)[C@@]3(O)C[C@H](C)[C@H](O)[C@@H]3[C@H]1OC(=O)CCCCC)C2(C)C`, the values for the pIC50 (in the data set on MCF7; in data set [6]) were 4.74 and 4.34, respectively. In addition, the Activity in data set [1] is 9.1%. Moreover, the Ratio EC50 in the data set with NCI/ADR-RES came to 3. Also, the EC50 in data set [7] was determined as 11.45 µM.

As to `C=C1CC[C@H]2[C@@H]([C@@H]3O[C@]4(C[C@H](C)[C@H](OC(=O)/C=C/c5ccccc5)[C@@H]4[C@H]1OC(=O)/C=C/c1ccccc1)C(=O)[C@H]3C)C2(C)C`, the figures for the pIC50 (in the data set on MCF7; in data set [6]) were 4.19 and less than 4.00, respectively. Moreover, the Activity in data set [1] worked out at 2.1%. Further, the Ratio EC50 in the data set with NCI/ADR-RES was found to be 3.6. In addition, the EC50 in data set [7] came to 9.68 µM.
